The M2OR odorant receptor database

What was measured:
Settings in all cases: stereoisomer not certain
OR11H1 (Homo sapiens) = OR11H1 (Homo sapiens) (UniProt Q8NG94)
Procedure, shortened: (§1)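 Assay methods differ from source to source, frequently being transient luciferase assays in mammalian cell lines. For each receptor–molecule pair, the label responsive (active) applies when the original authors judged the measured signal statistically different from baseline, and non-responsive (inactive) applies otherwise.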

OR11H12 (Homo sapiens) = OR11H12 (Homo sapiens) (UniProt B2RN74)
Chain of OR11H12 (Homo sapiens) (B2RN74 whole entry): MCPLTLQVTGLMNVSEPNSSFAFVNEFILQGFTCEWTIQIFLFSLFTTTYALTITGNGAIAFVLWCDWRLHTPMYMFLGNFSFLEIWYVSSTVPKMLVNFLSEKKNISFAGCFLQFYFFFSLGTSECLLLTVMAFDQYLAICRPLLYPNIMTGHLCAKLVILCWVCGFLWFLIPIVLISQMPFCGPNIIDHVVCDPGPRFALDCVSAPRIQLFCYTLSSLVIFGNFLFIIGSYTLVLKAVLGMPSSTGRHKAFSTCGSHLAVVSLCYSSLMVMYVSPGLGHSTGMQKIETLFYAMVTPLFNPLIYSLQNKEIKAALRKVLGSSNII
Procedure, shortened: as §1

OR11H2 (Homo sapiens) = OR11H2 (Homo sapiens) (UniProt Q8NH07)
Chain of OR11H2 (Homo sapiens) (Q8NH07 whole entry): as the sequence (B2RN74 whole entry) above, with Q7H, T33S, T49I, W68R, C156Y, M181K, R199L, S269P counted along it
Procedure, shortened: as §1

OR11H4 (Homo sapiens) = OR11H4 (Homo sapiens) (UniProt Q8NGC9)
Chain of OR11H4 (Homo sapiens) (Q8NGC9 whole entry): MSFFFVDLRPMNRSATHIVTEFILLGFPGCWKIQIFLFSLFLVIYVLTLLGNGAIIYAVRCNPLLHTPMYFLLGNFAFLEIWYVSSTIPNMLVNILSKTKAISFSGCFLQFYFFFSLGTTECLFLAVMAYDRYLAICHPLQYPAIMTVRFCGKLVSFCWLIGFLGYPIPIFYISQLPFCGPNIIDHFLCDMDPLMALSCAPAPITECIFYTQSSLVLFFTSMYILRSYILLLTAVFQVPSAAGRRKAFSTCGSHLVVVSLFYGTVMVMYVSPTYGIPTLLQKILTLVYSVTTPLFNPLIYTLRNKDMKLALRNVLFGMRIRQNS
Procedure, shortened: as §1

OR11H6 (Homo sapiens) = OR11H6 (Homo sapiens) (UniProt Q8NGC7)
Chain of OR11H6 (Homo sapiens) (Q8NGC7 whole entry): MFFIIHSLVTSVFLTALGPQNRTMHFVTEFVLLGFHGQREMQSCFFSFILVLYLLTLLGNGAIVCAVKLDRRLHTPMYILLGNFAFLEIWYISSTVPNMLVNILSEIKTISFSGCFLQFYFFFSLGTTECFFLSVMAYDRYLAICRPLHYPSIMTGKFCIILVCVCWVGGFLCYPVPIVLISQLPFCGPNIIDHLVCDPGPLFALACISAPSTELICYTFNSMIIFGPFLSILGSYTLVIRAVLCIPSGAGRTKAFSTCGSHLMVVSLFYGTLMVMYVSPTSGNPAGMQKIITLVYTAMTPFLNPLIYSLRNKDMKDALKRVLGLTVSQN
Procedure, shortened: as §1

OR11H7 (Homo sapiens) = OR11H7 (Homo sapiens) (UniProt Q8NGC8)
Procedure, shortened: as §1

OR11L1 (Homo sapiens) = OR11L1 (Homo sapiens) (UniProt Q8NGX0)
Chain of OR11L1 (Homo sapiens) (Q8NGX0 whole entry): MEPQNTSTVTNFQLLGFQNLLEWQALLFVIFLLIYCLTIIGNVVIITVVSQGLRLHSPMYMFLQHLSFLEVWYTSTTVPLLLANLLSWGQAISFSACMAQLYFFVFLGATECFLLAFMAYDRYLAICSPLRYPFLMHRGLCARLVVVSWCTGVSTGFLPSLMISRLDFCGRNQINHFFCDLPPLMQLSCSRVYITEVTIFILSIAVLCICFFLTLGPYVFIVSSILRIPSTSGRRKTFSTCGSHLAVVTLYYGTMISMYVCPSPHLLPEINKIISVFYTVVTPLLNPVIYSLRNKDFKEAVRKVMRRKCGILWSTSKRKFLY
Procedure, shortened: as §1

OR12D1 (Homo sapiens) = OR12D1 (Homo sapiens) (UniProt P0DN82)
Procedure, shortened: as §1

OR12D2 (Homo sapiens) = OR12D2 (Homo sapiens) (UniProt P58182)
Chain of OR12D2 (Homo sapiens) (P58182 whole entry): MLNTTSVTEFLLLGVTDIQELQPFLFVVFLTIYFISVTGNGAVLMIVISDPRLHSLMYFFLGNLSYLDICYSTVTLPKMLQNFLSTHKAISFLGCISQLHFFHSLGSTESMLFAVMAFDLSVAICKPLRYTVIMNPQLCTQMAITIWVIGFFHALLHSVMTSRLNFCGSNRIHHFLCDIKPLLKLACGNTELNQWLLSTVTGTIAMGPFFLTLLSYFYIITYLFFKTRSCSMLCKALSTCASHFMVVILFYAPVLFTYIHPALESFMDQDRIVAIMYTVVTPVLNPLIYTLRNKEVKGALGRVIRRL
Procedure, shortened: as §1

OR12D3 (Homo sapiens) = OR12D3 (Homo sapiens) (UniProt Q9UGF7)
Chain of OR12D3 (Homo sapiens) (Q9UGF7 whole entry): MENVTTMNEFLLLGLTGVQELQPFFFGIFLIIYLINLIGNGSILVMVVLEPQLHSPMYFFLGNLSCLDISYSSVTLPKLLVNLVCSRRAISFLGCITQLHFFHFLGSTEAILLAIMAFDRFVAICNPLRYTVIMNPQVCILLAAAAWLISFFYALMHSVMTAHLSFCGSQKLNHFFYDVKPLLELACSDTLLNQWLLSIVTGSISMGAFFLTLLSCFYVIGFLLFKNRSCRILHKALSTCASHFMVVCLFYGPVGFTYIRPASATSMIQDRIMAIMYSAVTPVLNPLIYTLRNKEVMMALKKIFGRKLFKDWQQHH
Procedure, shortened: as §1

OR13A1 (Homo sapiens) = OR13A1 (Homo sapiens) (UniProt Q8NGR1)
Chain of OR13A1 (Homo sapiens) (Q8NGR1 whole entry): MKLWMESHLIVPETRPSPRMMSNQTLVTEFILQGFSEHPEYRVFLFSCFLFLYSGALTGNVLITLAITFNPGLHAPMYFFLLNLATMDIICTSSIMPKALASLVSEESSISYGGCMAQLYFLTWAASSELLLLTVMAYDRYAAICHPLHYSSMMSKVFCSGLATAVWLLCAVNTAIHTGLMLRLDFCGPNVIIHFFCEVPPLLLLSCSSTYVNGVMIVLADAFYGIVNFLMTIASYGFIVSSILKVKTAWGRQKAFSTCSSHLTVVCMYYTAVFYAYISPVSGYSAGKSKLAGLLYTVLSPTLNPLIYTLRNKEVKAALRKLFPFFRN
Procedure, shortened: as §1

OR13C2 (Homo sapiens) = OR13C2 (Homo sapiens) (UniProt Q8NGS9)
Chain of OR13C2 (Homo sapiens) (Q8NGS9 whole entry): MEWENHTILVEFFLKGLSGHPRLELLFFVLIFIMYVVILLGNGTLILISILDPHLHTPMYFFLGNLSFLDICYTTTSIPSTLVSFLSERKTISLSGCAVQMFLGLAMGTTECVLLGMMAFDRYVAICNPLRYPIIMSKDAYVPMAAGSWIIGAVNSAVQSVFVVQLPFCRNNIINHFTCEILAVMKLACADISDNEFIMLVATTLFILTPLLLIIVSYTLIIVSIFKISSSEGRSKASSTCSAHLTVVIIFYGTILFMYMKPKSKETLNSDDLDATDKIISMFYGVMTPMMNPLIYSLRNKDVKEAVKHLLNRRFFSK
Procedure, shortened: as §1

OR13C3 (Homo sapiens) = OR13C3 (Homo sapiens) (UniProt Q8NGS6)
Chain of OR13C3 (Homo sapiens) (Q8NGS6 whole entry): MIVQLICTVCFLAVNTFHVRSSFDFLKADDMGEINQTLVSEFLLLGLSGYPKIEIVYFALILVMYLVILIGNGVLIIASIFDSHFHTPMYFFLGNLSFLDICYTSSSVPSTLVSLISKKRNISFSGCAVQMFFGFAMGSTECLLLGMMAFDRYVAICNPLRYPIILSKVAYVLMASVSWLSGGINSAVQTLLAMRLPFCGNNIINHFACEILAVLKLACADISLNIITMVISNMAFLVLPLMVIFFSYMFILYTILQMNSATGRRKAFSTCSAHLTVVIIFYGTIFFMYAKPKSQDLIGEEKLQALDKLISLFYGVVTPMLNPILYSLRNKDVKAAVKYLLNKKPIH
Procedure, shortened: as §1

OR13C4 (Homo sapiens) = OR13C4 (Homo sapiens) (UniProt Q8NGS5)
Chain of OR13C4 (Homo sapiens) (Q8NGS5 whole entry): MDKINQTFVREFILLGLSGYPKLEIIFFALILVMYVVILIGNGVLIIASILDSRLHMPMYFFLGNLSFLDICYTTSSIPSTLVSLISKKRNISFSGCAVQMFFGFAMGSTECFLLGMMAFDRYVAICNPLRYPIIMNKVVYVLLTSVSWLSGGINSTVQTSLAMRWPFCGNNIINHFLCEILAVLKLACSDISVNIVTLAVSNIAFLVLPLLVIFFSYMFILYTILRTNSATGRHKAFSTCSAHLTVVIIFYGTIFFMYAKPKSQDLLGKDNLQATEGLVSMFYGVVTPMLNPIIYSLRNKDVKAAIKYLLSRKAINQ
Procedure, shortened: as §1

OR13C5 (Homo sapiens) = OR13C5 (Homo sapiens) (UniProt Q8NGS8)
Chain of OR13C5 (Homo sapiens) (Q8NGS8 whole entry): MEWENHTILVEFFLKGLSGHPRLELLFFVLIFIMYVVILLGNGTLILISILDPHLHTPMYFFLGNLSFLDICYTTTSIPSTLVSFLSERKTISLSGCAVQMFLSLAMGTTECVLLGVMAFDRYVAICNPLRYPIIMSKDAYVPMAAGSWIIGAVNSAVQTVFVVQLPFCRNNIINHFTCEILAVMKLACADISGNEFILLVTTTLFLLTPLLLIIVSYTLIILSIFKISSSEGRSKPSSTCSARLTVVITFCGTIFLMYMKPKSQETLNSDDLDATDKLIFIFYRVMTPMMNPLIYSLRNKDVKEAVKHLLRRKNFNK
Procedure, shortened: as §1

OR13C7 (Homo sapiens) = OR13C7 (Homo sapiens) (UniProt P0DN81)
Procedure, shortened: as §1

OR13C8 (Homo sapiens) = OR13C8 (Homo sapiens) (UniProt Q8NGS7)
Chain of OR13C8 (Homo sapiens) (Q8NGS7 whole entry): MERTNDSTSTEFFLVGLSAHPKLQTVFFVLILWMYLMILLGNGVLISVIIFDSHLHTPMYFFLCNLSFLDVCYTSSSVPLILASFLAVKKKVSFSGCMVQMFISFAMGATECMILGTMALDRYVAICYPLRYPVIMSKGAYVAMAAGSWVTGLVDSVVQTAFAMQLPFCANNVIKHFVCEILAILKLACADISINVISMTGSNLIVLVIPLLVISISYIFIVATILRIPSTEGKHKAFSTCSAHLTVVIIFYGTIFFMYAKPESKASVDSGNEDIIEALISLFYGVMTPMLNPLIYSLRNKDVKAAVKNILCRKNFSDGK
Procedure, shortened: as §1

OR13C9 (Homo sapiens) = OR13C9 (Homo sapiens) (UniProt Q8NGT0)
Procedure, shortened: as §1

OR13D1 (Homo sapiens) = OR13D1 (Homo sapiens) (UniProt Q8NGV5)
Chain of OR13D1 (Homo sapiens) (Q8NGV5 whole entry): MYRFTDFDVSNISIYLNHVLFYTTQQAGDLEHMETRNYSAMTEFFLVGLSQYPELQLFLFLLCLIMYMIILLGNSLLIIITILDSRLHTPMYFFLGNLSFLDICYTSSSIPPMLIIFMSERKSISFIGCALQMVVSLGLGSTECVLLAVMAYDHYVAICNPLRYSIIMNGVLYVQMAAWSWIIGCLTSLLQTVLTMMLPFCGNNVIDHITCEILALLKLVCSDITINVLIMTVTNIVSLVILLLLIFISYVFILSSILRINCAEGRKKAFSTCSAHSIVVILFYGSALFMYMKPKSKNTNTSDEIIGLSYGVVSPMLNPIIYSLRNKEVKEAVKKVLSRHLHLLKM
Procedure, shortened: as §1

OR13F1 (Homo sapiens) = OR13F1 (Homo sapiens) (UniProt Q8NGS4)
Chain of OR13F1 (Homo sapiens) (Q8NGS4 whole entry): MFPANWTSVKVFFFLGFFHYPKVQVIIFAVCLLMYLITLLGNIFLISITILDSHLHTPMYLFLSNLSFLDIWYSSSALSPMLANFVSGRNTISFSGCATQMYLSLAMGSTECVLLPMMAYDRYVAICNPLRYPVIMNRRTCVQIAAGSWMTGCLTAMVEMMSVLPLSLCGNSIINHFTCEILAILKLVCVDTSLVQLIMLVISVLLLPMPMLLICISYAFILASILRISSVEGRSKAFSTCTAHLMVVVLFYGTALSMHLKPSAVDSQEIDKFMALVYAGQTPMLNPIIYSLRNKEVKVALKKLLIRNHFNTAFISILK
Procedure, shortened: as §1

Measured: odorant receptor agonist call

Chain of OR11H1 (Homo sapiens) (Q8NG94 whole entry): as the sequence (B2RN74 whole entry) above, with T33S, W68R, C156Y, V240M counted along it

Cc1c([N+](=O)[O-])c(C)c([N+](=O)[O-])c(C(C)(C)C)c1[N+](=O)[O-]
inactive: all assays above

C=CCOC(=O)Cc1ccccc1
not listed: OR11H7 (Homo sapiens) | OR12D1 (Homo sapiens) | OR13C7 (Homo sapiens)
inactive: all other assays above
